Assay outcomes as filed in PubChem BioAssay.
Tn6 DDE FP = inhibitors of Tn6 peptide binding to fibrin DD(E), primary screen, biochemical, fluorescence polarization, human fibrin, Tn6 probe. Fibrin DD(E) TRITC-Tn6 fluorescence polarization displacement. AID 720509, 2013. 0.21% of 370,000 active. inhibition, % at 8.3 µM;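 active = inhibition above a per-campaign cutoff: mean of compounds within control limits plus 3 SD, cut at about 15% in these data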;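 note: 0% = median of all compound wells on the plate and 100% = blocking peptide control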
mABHD4 FP = ABHD4 inhibitors, primary screen, biochemical, fluorescence polarization, mouse; (Lyso)-N-acylphosphatidylethanolamine lipase (Mus musculus), Q8VD66; purified mABHD4, FP-Rh probe fluorescence polarization; inhibition, % at 8.92 µM; 0.54% of 370,000 active;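 active = inhibition exceeding the mean over every tested compound plus 3 SD, cut at about 30% in these data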;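 note: 0% = plate median of compound wells and 100% = S159A mutant with DMSO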
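Assay system: Wild-type mouse ABHD4 protein | Medium: HEPES pH 7.0 buffer, 150 mM NaCl, 0.01% Pluronic F-127 | Incubation: Enzyme–compound pre-incubation 45 min, then probe 60 min, both 25 °C | Technique: Fluorescence polarization with parallel and perpendicular emission, 525/598 nm | Evaluation: % inhibition of FP-Rh probe binding versus controls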
TCR-CD3 inh = inhibitors of human TCR-CD3 interaction, primary screen, biochemical, fluorescence, TAMRA-labeled TCR probe; 0.37% of 360,000 active; inhibition, % at 9.4 µM; T-cell receptor (TCR); AID 651800, 2012; in the data active = inhibition above about 19%;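 note: recombinant mutant TCR 2C K166C tagged with TAMRA read by polarization; 0% = receptor in buffer alone and 100% = receptor with positive control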
HTRA1 inhibitor = HTRA1 serine protease inhibitors, primary screen, biochemical, fluorescence polarization, HTS | recombinant HTRA1, FP-rhodamine activity-based probe | Q92743 | inhibition, % at 5.96 µM | 0.5% of 340,000 active; in the data active = inhibition above about 36%;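 note: 0% = enzyme with DMSO and 100% = wells lacking enzyme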
Target sequence (Q92743 whole entry, looked up): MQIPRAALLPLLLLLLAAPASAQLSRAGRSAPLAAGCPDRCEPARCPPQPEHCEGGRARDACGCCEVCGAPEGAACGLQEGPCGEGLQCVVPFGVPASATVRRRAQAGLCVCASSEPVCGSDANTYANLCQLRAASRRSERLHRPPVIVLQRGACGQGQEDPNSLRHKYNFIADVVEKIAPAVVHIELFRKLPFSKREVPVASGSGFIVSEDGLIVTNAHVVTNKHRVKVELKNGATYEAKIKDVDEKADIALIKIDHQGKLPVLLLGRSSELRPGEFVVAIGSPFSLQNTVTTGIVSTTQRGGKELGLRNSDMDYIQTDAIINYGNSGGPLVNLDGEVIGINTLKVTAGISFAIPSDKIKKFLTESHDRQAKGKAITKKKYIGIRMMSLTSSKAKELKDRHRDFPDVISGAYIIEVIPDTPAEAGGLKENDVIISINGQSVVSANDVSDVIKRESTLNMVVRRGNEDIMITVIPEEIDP
Tn7 DDE FP = inhibitors of Tn7 peptide binding to fibrin DD(E), primary screen, biochemical, fluorescence polarization, human fibrin, Tn7 probe. Fibrinogen beta chain (Homo sapiens), P02675. FP displacement of FITC-Tn7 peptide from fibrin DD(E); 0% = median of compound wells per plate. inhibition, % at 8.3 µM. 0.13% of 370,000 active. AID 720508, 2013;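 active = inhibition above the mean of compounds falling within the control limits plus 3 SD of them, cut at about 14% in these data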;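 note: 0% = plate median of compound wells and 100% = 10 µM Aha-Tn7 peptide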
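System: human fibrin DD(E); quantity: Fibrin-DD(E) at 2 µM final; also added: fluorescent Tn7 probe at 0.1 µM; compound dosing: single nominal test concentration of 8.3 µM per compound; schedule: 10 min preincubation, 3 h with tracer, room temperature; detection: fluorescence polarization of the labelled Tn7 tracer; repeats: one replicate per compound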
DDE Tn7 confirm = inhibitors of Tn7 peptide binding to fibrin DD(E), confirmation, biochemical, fluorescence polarization, human fibrin, Tn7 probe. FP displacement of TRITC-Tn7 peptide from DD(E); 0% set at plate's compound-well median. AID 720628, 2013. inhibition, % at 8.3 µM. shares compounds with Tn7 DDE FP. 5% of 460 active;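 active = inhibition above the campaign cutoff, the mean of compounds within control limits plus 3 SD, cut at about 14% in these data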;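 note: 100% = median FP of high control wells holding Aha-Tn7 inhibitor peptide; displacers lower polarization since freed probe rises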
Tn7 DDE ctr = counter-screen for inhibitors of Tn7 peptide binding to fibrin DD(E). AID 720633. shares compounds with Tn7 DDE FP. TRITC-Tn7 probe displacement, fluorescence polarization. inhibition, % at 8.3 µM. 3% of 460 active;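 active = inhibition above the cutoff, the mean of compounds lying between the control bounds plus 3 SD of those compounds, cut at about 17% in these data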;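 note: 0% = median of compound sample wells and 100% = excess unlabeled Aha-Tn7 peptide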
* hit, by the source's call; / = no result shown. Only some compounds are listed: those with a hit (about 1.3% of all), similar ones and a draw of the others.

SMILES	Tn6 DDE FP	mABHD4 FP	TCR-CD3 inh	HTRA1 inhibitor	Tn7 DDE FP	DDE Tn7 confirm	Tn7 DDE ctr
CCN(CC)S(=O)(=O)c1cccc(-c2nnc(SCC(N)=O)n2C)c1	-2	-4	2	4	5	/	/
CC1CCCN(CCCNC(=O)c2ccc3c(c2)N(Cc2ccc(F)cc2)C(=O)c2ccccc2S3=O)C1 (stereo unspecified)	2	3	4	-4	-1	/	/
Cc1ccc(O)c(NC(=O)CSc2ccc(Cl)cc2)c1	2	-15	1	-29	7	/	/
COc1cccc(NC(=S)Nc2ccc(F)cc2)c1	3	-5	1	1	-9	/	/
COCCCn1c(Cc2csc(Nc3ccccc3)n2)nnc1SCC(N)=O	-3	-4	-10	1	0	/	/
Cn1c(CC(=O)Nc2ccccc2Cl)nnc1SCC(=O)Nc1nncs1	2	-7	-1	1	14*	-8	-11
CC(=O)Nc1cc(-c2ccccc2N(C)C)cn2c(-c3cccc(C(F)(F)F)c3)cnc12	3	24	16	/	21*	-3	-1
CCOC(=O)C1CCN(CC(=O)N2CCc3ccccc32)CC1	6	1	2	4	14*	-3	-3
CCSc1ccc(-c2cc(NC=O)c3ncc(-c4cc(OC)c(OC)c(OC)c4)n3c2)cc1	7	-6	-27	/	8	/	/
NS(=O)(=O)c1ccc(N/N=C/c2cn(-c3ccccc3)nc2-c2cccs2)cc1	-6	-14	-2	-20	14*	8	1
Cc1ccc(/C=C2\SC(=S)N(CCC(=O)NNC(=O)c3ccc(O)cc3)C2=O)cc1	5	-44	0	-116	3	/	/
CC(C)(C)NC(=O)NC(=O)COC(=O)c1ccc(OC(F)(F)F)cc1	3	-2	3	15	14*	1	-10
CCOC(=O)/C(=N/Nc1ccccc1)c1csc(Nc2ccccc2)n1	-12	10	-8	27	-6	/	/
CCn1c(-c2sc(-c3ccccc3)nc2C)n[nH]c1=S	5	-2	5	1	5	/	/
CCC(=NCc1ccccc1)C1=C(O)C(C(=O)OC)C(C)(C)CC1=O (stereo unspecified)	2	4	2	6	4	/	/
O=C(NCCNS(=O)(=O)c1ccccc1)N1CCOCC1	-1	2	2	0	15*	1	4
Cc1ccc(NC(=O)CC(C)S(=O)(=O)c2ccc3c(c2)NC(=O)CO3)cc1C (stereo unspecified)	-4	4	4	-2	3	/	/
CC(C)C(=O)Nc1nnc(COc2ccc(Cl)cc2)s1	0	-8	-3	-1	14*	-3	-5
COc1ccccc1-c1ccc2c(c1)C(C)(Cc1cccc(C#N)c1)C(=O)N2 (stereo unspecified)	-2	-16	1	/	16*	4	-1
COC(=O)c1nn(-c2ccccc2)c(Sc2ccc(OC)cc2)c1/C=N/O	-4	-4	1	-14	-3	/	/
CCCCNC(=O)C1(C)CCC(=O)N1CC(F)(F)F (stereo unspecified)	0	4	-2	/	4	/	/
O=C(OCCN1C(=O)c2cccc3c(N4CCOCC4)ccc(c23)C1=O)c1ccccc1Cl	-2	-11	4	-40	33*	-2	-6
CCOc1ccc(/C=N/n2c(SC)nnc(C(C)(C)C)c2=O)cc1	0	9	0	0	15*	0	1
Oc1cccc(/C=N/N(Cc2ccccc2)c2ccccc2)c1	8	-4	8	6	-1	/	/
COc1cc2ncnc(NCc3ccc(C)cc3)c2cc1OC	5	2	3	-6	14*	4	-3
SMILES	Tn6 DDE FP	mABHD4 FP	TCR-CD3 inh	HTRA1 inhibitor	Tn7 DDE FP	DDE Tn7 confirm	Tn7 DDE ctr
Cc1ccc(CC(=O)Nc2ccc(F)c([N+](=O)[O-])c2)cc1	4	-6	1	4	15*	1	4
COc1ccc(/C=N/n2c(SC)nnc(C(C)(C)C)c2=O)cc1	11	-4	2	2	-9	/	/
Cn1c(CN2CCCCC2)nc2cc(NC(=O)c3ccc(F)cc3)ccc21	-1	-2	6	-3	15*	2	2
O=C(c1ccccc1)c1ccc(O)cc1O	0	-18	-20	-12	34*	12	-12
COc1ccccc1NS(=O)(=O)c1cc(Cl)ccc1OC	4	-2	2	-8	14*	10	7
COc1ccc(NC(=O)CN2C(=O)C(C)Oc3ccccc32)cc1OC (stereo unspecified)	2	0	10	-8	14*	-1	-3
O=C(O)/C=C\C(=O)Nc1ccccc1C(=O)N1CCN(c2ccc(Cl)cc2)CC1	-2	-4	-4	3	4	/	/
COC(=O)CSc1ncnc2c(C)csc12	6	-7	1	/	-5	/	/
CCOc1ccc(NC(=O)CCN2CCCCC2)cc1	-7	-4	3	0	16*	4	4
O=[N+]([O-])c1cccc(C=Nc2cccc3ccccc23)c1O	-7	25	8	24	6	/	/
CC1CC1C(=O)OCC(=O)NNC(=O)c1ccc([N+](=O)[O-])cc1 (stereo unspecified)	-4	6	1	6	-6	/	/
Oc1ccc(Nc2ccccc2F)c2cccnc12	3	23	/	/	2	/	/
CCCCCC[C@@H](CC)CN(C(=O)Oc1ccccc1)c1ccccc1	-2	-5	/	/	15*	13	7
CC(C)CNC(=S)NC1CC2CCC(C1)N2Cc1ccccc1 (stereo unspecified)	4	-8	-10	4	2	/	/
CCCCCCOC(=O)C[N+](C)(C)CCOC1CC2CCC1(C)C2(C)C (stereo unspecified)	-4	4	-5	-1	9	/	/
Oc1ccc2ccc(Cl)cc2c1	2	-12	-3	-11	4	/	/
CC(C)c1ccccc1NC(=O)CSc1n[nH]c(=O)n1C1CC1	-7	-2	2	7	14*	4	-6
CCc1cc(=O)oc2c(C)c(OC(C)C(=O)NCC3CCC(C(=O)O)CC3)ccc12 (stereo unspecified)	3	15	-3	0	1	/	/
